Source: PubChem BioAssay (several laboratories)
Only some compounds are listed: those with a hit (about 2.2% of all), similar ones and a draw of the others.
C8 TRAIL sens: caspase-8 TRAIL sensitization. 1% of 360,000 active. inhibition (viability loss, TRAIL sensitization), % at 10 µM. NB7+C8 cells + TRAIL, ATPlite viability luminescence. AID 624354;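 active means compounds causing at least 50% loss of cell viability in the single-dose screen, relative to plate controls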
PKD1 kinase inh: inhibitors of human PKD1 kinase; 0.056% of 200,000 active; PKD1 kinase fluorescence polarization assay; inhibition, % (test concentration not listed); Q15139; in the data active means inhibition above about 50%
FLuc inh counter: Photinus pyralis luciferase inhibition counter-screen; 1.5% of 200,000 active; P08659; inhibition, % at 10 µM; ATPLite firefly luciferase biochemical luminescence, 10 min;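 active means inhibition above about 50% when tested at 10 µM, limit read from the data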
PPC-1+TRAIL kill: PPC-1 cancer cell killing with TRAIL present; PPC-1 cells + TRAIL, ATPLite viability luminescence; cell killing (% activity), % at 4 µM or 5 µM; 0.41% of 220,000 active; AID 1443;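 active means cell killing above 50% in the first pass at 4 µM, then a duplicate retest at 5 µM averaging 50% or more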;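 further: plate controls were cells with TRAIL plus DMSO for no effect and medium-only wells lacking cells for full effect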
Wee1 degr inh: blocks degradation of human Wee1 kinase; P30291; HeLa Luc-Wee1K328M stability, luciferase luminescence; 100% = proteasome inhibitor MG132 effect; reporter increase, % at 5 µM; 1.2% of 220,000 active; AID 1321;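 active means activation above the mean of all tested compounds plus 3 SD, set per screening run, cut at about 8.8% in these data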;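 further: cells exposed to compound for 20 h before luminescence read; 0% = DMSO alone and 100% = MG132 at 30 µM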
Target sequence (P30291 whole entry K328M): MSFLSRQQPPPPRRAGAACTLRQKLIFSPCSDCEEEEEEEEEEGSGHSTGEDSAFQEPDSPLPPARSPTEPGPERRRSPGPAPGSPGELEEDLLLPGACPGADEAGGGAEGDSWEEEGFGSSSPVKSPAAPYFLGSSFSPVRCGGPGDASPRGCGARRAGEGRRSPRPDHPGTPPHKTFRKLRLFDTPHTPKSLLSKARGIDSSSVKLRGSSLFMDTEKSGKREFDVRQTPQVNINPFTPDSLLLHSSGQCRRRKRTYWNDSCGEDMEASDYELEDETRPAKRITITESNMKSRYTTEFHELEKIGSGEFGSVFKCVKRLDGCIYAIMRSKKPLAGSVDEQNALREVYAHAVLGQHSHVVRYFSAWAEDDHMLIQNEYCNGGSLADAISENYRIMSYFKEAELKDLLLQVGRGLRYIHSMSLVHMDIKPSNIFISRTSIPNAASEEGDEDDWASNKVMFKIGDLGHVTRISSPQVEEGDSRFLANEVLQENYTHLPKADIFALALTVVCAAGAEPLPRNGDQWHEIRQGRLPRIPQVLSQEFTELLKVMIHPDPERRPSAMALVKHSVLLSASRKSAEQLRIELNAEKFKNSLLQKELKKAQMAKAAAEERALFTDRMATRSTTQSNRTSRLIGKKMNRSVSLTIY
FLuc act counter: affects firefly luciferase, flagging false hits in luciferase stimulation screens; ATPlite luciferase biochemical, luminescence, 10 min; 0 = ATP-free wells, 1 = DMSO control; activation factor at 10 µM; 200,000 tested, under 10 active; AID 1027;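 active means luciferase activation factor, scaled between plate controls, of at least 2 with compound at 10 µM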
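Material: luciferase plus luciferin reagent, cell-free. Medium: PBS buffer for ATP. Also added: ATP substrate, dispensed from a 10.24 µM working solution in PBS. Doses: test compounds dosed from 2 mM stocks in 100% DMSO. Incubation: 10 min post-reagent at room temperature. Technique: light output (luminescence). Read-out basis: luminescence gain marking luciferase activators.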
Active calls of the source: *.

For O=C(N/N=C1\CCc2ccccc21)c1ccccc1O the results were C8 TRAIL sens 63*, PKD1 kinase inh -5, FLuc inh counter 90*, PPC-1+TRAIL kill 54*, Wee1 degr inh -2 and FLuc act counter 0.1.
Screening Cc1nnc(SCc2ccccc2)[nH]c1=O returned C8 TRAIL sens -3, PKD1 kinase inh -4, FLuc inh counter 4, PPC-1+TRAIL kill 16, Wee1 degr inh -3 and FLuc act counter 1.
For CC(=O)c1sc(NC(=O)c2ccc(C(C)(C)C)cc2)nc1C the results were C8 TRAIL sens 55*, PKD1 kinase inh -2, FLuc inh counter 30, PPC-1+TRAIL kill 27, Wee1 degr inh -1 and FLuc act counter 0.7.
`C(=NN1CCCCCC1)c1ccc2ccccc2n1` gave C8 TRAIL sens 90.2*.
Screening O=C(Nc1nc2ccccc2s1)c1cccc(S(=O)(=O)N2CCc3ccccc32)c1 returned C8 TRAIL sens 9, PPC-1+TRAIL kill 0 and Wee1 degr inh 0.
`CCOC(=O)c1cnn(-c2cc(C(C)(C)C)nc3c(-c4ccccc4)c(C)nn23)c1N` gave C8 TRAIL sens -1, PKD1 kinase inh -7, FLuc inh counter -3, PPC-1+TRAIL kill 3, Wee1 degr inh 4 and FLuc act counter 1.
Screening O=C(O)/C=C/C(=O)Nc1ccc2c(c1)C(=O)c1ccccc1C2=O returned C8 TRAIL sens 14, PPC-1+TRAIL kill 10 and Wee1 degr inh 9.9*.
Cc1c(-c2nc(N)nc(Nc3ccccc3)n2)oc2ccccc12 was read as C8 TRAIL sens 2, PKD1 kinase inh 13, FLuc inh counter -4, PPC-1+TRAIL kill 5, Wee1 degr inh 10.0* and FLuc act counter 1.
For Cc1ccc(SC2=C(C(=O)O)CCCC2)cc1 the results were C8 TRAIL sens -3.
Screening CCN(C(=O)COC(=O)c1cc(-c2ccccc2)nc2ccc(Br)cc12)C1CCS(=O)(=O)C1 (configuration not stated) returned C8 TRAIL sens -11, PKD1 kinase inh 0, FLuc inh counter -3, PPC-1+TRAIL kill 12, Wee1 degr inh 9.2* and FLuc act counter 1.
`COc1ccccc1NC(CC(=O)c1ccccc1)C(=O)OCC(=O)c1ccc(Br)cc1` (configuration not stated) gave C8 TRAIL sens 63*, PKD1 kinase inh 4, FLuc inh counter -3, PPC-1+TRAIL kill 14, Wee1 degr inh 1 and FLuc act counter 1.
For COC(=O)C(CC(=O)c1ccc(Cl)cc1)c1ccccc1 (configuration not stated) the results were C8 TRAIL sens -5.
For CCOC(=O)c1sc(NC(=O)c2ccco2)nc1C the results were C8 TRAIL sens 24, FLuc inh counter 47, PPC-1+TRAIL kill 8 and FLuc act counter 0.5.
CCc1ccc2nc(N(CCCN(C)C)C(=O)c3ccc(S(=O)(=O)N4CCCc5ccccc54)cc3)sc2c1 was read as C8 TRAIL sens 67.5*.
Screening Oc1c(C=Nc2cccnc2)sc2ccccc12 returned C8 TRAIL sens 14, PKD1 kinase inh 0, FLuc inh counter 70*, PPC-1+TRAIL kill 27, Wee1 degr inh 4 and FLuc act counter 0.3.
For COc1ccc(C(=O)O/N=C(\N)c2ccccn2)cc1 the results were C8 TRAIL sens 92*.
`O=C1C(=Cc2ccccc2Cl)CCc2ccccc21` gave C8 TRAIL sens 53*.
Screening C(=C\c1ccccc1)/CN1CCN(C(c2cc3ccccc3o2)c2nnnn2-c2ccc3c(c2)OCCO3)CC1 (configuration not stated) returned C8 TRAIL sens 0.
Screening COc1cc(NC(=O)c2c(F)c(F)c(F)c(F)c2F)c(OC)cc1Cl returned C8 TRAIL sens 76*, PKD1 kinase inh -19, FLuc inh counter -7, PPC-1+TRAIL kill 6, Wee1 degr inh 5 and FLuc act counter 1.1.
For Cc1ccc(O)c(N=NC2=C(O)CC(C)(C)CC2=O)c1 the results were C8 TRAIL sens 63*, PKD1 kinase inh 2, FLuc inh counter 62*, PPC-1+TRAIL kill 47, Wee1 degr inh -1 and FLuc act counter 0.4.
For CCN1CCN(c2c(Cl)cccc2NC(=O)c2ccc([N+](=O)[O-])o2)CC1 the results were C8 TRAIL sens 59.3*.
Screening N=NC(=O)c1ccccc1Nc1c(O)[nH]c2ccccc12 returned C8 TRAIL sens 91.2*.
CCCCCOC(=O)CSc1nc2c(c(=O)[nH]c(=O)n2C)n1CCc1ccccc1 was read as C8 TRAIL sens -3, PKD1 kinase inh 6, FLuc inh counter -5, PPC-1+TRAIL kill 20, Wee1 degr inh 9.9* and FLuc act counter 1.1.
COc1ccc(Cl)cc1Nc1nc(N)c2ccccc2n1 was read as C8 TRAIL sens 1.
Screening CCCn1c(N)c(N(CCOC)C(=O)c2c(CC)noc2C)c(=O)[nH]c1=O returned C8 TRAIL sens -18.
`Fc1ccc(-c2nc3n(n2)Cc2ccccc2-3)cc1` gave C8 TRAIL sens 57*, PKD1 kinase inh 6, FLuc inh counter 75*, PPC-1+TRAIL kill 2, Wee1 degr inh 3 and FLuc act counter 0.3.
Screening NS(=O)(=O)c1ccc(CCNc2ccccc2[N+](=O)[O-])cc1 returned C8 TRAIL sens -6.
`COc1ccc(C(=O)Nn2c(SCC(=O)NCC3CCCO3)nc3ccccc3c2=O)cc1` (configuration not stated) gave C8 TRAIL sens 46, PKD1 kinase inh -9, FLuc inh counter 82*, PPC-1+TRAIL kill 47, Wee1 degr inh -5 and FLuc act counter 0.2.
`O=C(/C=C/N1CCOCC1)c1cc2ccccc2o1` gave C8 TRAIL sens 25, PKD1 kinase inh 0, FLuc inh counter 41, PPC-1+TRAIL kill 12, Wee1 degr inh -1 and FLuc act counter 0.6.
For COc1ccc(OC)c2sc(N(CCN(C)C)C(=O)/C=C/c3cccs3)nc12 the results were C8 TRAIL sens 93.3*.
`O=C(Nc1nc2ccccc2s1)c1ccc(F)cc1` gave C8 TRAIL sens 46, PKD1 kinase inh -2, FLuc inh counter 64*, PPC-1+TRAIL kill 28, Wee1 degr inh 2 and FLuc act counter 0.4.
For CN(CCC#N)c1ccc(/C=C(\C#N)c2ccccn2)cc1 the results were C8 TRAIL sens 84*, PKD1 kinase inh -13, FLuc inh counter 88*, PPC-1+TRAIL kill 15, Wee1 degr inh 1 and FLuc act counter 0.1.
`CN=Cc1sc2ccccc2c1O` gave C8 TRAIL sens 16, PKD1 kinase inh -5, FLuc inh counter 3, PPC-1+TRAIL kill 9, Wee1 degr inh 1 and FLuc act counter 1.
For COc1cc(/C=C2\C(=N)N3N=C(S(C)(=O)=O)SC3=NC2=O)ccc1OS(=O)(=O)c1ccc(C)cc1 the results were C8 TRAIL sens 15.
CCN(CC)S(=O)(=O)c1cc(NC(=O)C(C)Nc2ccccc2N2CCOCC2)ccc1C (configuration not stated) was read as C8 TRAIL sens -3, PKD1 kinase inh 0, FLuc inh counter -7, PPC-1+TRAIL kill 14, Wee1 degr inh 9.8* and FLuc act counter 1.1.
